{"source": "paper PMC4181337", "about": "(Metallomics : integrated biometal science, 2013)", "key": {"[1]": {"system": "human red blood cells", "conditions": "inhibitor of the general anion transporter; cited from earlier work"}, "[2]": {"conditions": "Beagle dog, intravenous, radiolabeled; cited from earlier work"}, "[3]": {"test": "Serum total V pharmacokinetics", "type": "in vivo, human", "summary_of_the_method": "(§1)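 Diabetic patients were dosed with oral VOSO4 for forty days, followed by a sixteen-day washout, with periodic blood sampling. Total V was measured by GFAAS against a same-day standard curve; serum was run directly and whole blood after extra preparation. Decline was fitted to a one-compartment first-order model using the last dosing day plus three later points, giving k and half time. Accumulation was fitted using the washout k. AUC in (ng/mL)days was calculated for the exposure and decline phases.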"}, "[4]": {"test": "Whole blood total V pharmacokinetics", "type": "in vivo, human", "summary_of_the_method": "as §1"}, "[5]": {"test": "24 hour urinary V clearance at steady state", "type": "in vivo, human", "summary_of_the_method": "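Type 2 diabetic patients took VOSO4 orally as tablets with meals, 3 per day, for six weeks. 24 hour urine was collected at steady state, with one to three collections per patient. Urine was analysed directly for total V by Zeeman-corrected GFAAS against a standard curve run the same day. Steady-state urinary V output was taken as the minimum amount absorbed.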"}, "[6]": {"system": "patients with type 2 diabetes", "type": "in vivo, human", "summary_of_the_method": "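Patients took placebo, then oral VOSO4 tablets with meals (3/day) for six weeks. They self-monitored blood glucose before meals and at bedtime daily, reported as weekly averages. Two-step euglycemic-hyperinsulinemic clamps were run before and after treatment: overnight low-dose insulin to normalise glucose, then primed-continuous insulin at 0.5 and then 1.0 mU/kg/min, 2 h each. Glucose was checked every 5 min with variable glucose infusion. M was normalised to body mass.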"}, "[7]": {"system": "patients with type 2 diabetes", "test": "Adverse symptoms reported during the clinical study", "type": "in vivo, human", "conditions": "doses of V used in this clinical study; not severe enough to drop subjects"}, "[8]": {"system": "patients with type 2 diabetes", "conditions": "two higher dose groups (50, 100 mg V), six weeks; cited from earlier work"}, "[9]": {"conditions": "25 mg V/day oral as VOSO4, 6 weeks, group mean"}, "[10]": {"conditions": "25 mg V/day oral as VOSO4, group mean"}, "[11]": {"conditions": "50 mg V/day oral as VOSO4, 6 weeks, group mean ± SD"}, "[12]": {"conditions": "50 mg V/day oral as VOSO4, 6 weeks, individual patient"}, "[13]": {"conditions": "50 mg V/day oral as VOSO4, exposure and decline phases, individual patient"}, "[14]": {"conditions": "50 mg V/day oral as VOSO4, group mean ± SD"}, "[15]": {"conditions": "100 mg V/day oral as VOSO4, 6 weeks, group mean ± SD"}, "[16]": {"conditions": "100 mg V/day oral as VOSO4, 6 weeks, individual patient"}, "[17]": {"conditions": "100 mg V/day oral as VOSO4, exposure and decline phases, individual patient"}, "[18]": {"conditions": "100 mg V/day oral as VOSO4, group mean ± SD"}, "[19]": {"conditions": "patients taking 100 mg V per day"}, "[20]": {"conditions": "of the 8 patients receiving 100 mg V/day"}}, "note": "“And” between values parts separate entries of the source, which are not always exact repeats. Equal values may be shown once."}
{"compound": "CC(=O)/C=C(/C)[O-].CC(=O)/C=C(/C)[O-].[O]=[V+2]", "note": "[VO(acac)2]", "values": [{"measurement": "uptake by human red blood cells in the presence of DIDS", "setting": "[1]", "result": "no change"}]}
{"compound": "[O]=[V]([O-])([O-])[O-]", "note": "[vanadate]", "values": [{"measurement": "half time of single exponential decline (majority of the dose)", "setting": "[2]", "result": 24, "unit": "h"}, {"measurement": "uptake by human red blood cells in the presence of DIDS", "setting": "[1]", "result": "blocked"}]}
{"compound": "O=S(=O)([O-])[O-].[O]=[V+2]", "note": "[vanadyl]", "values": [{"measurement": "half time of single exponential decline (majority of the dose)", "setting": "[2]", "result": 24, "unit": "h"}]}
{"compound": "O=S(=O)([O-])[O-].[O]=[V+2]", "note": "[vanadyl sulfate]", "values": [{"measurement": "Pk Serum V", "setting": "[3]; [9]", "result": 18.9, "unit": "ng/mL"}, {"measurement": "SS Serum V", "setting": "[3]; [9]", "result": 15.4, "unit": "ng/mL"}, {"measurement": "Pk Serum V", "setting": "[3]; 25 mg V/day oral as VOSO4, 6 weeks, individual patient", "result": "16.7 ng/mL and 21.1 ng/mL"}, {"measurement": "Ser V t1/2", "setting": "[3]; [10]", "result": 64.8, "unit": "h"}, {"measurement": "Pk Serum V", "setting": "[3]; [11]", "result": "81.7 ± 40 ng/mL and 81.7 ± 40.5 ng/mL"}, {"measurement": "SS Serum V", "setting": "[3]; [11]", "result": "63.1 ± 37.8", "unit": "ng/mL"}, {"measurement": "Pk Serum V", "setting": "[3]; [12]", "result": "125 ng/mL and 87.0 ng/mL and 114 ng/mL and 30.2 ng/mL and 51.7 ng/mL"}, {"measurement": "AUC Serum V", "setting": "[3]; [13]", "result": "3538 (ng/mL)days and 1747 (ng/mL)days and 3894 (ng/mL)days and 946 (ng/mL)days and 617 (ng/mL)days"}, {"measurement": "AUC Serum V", "setting": "[3]; [14]", "result": "2149 ± 1494 (ng/mL)days"}, {"measurement": "Ser V t1/2", "setting": "[3]; [14]", "result": "113 ± 38.4", "unit": "h"}, {"measurement": "ratio of serum AUC to whole blood AUC, mean value", "setting": "[3]; 50 mg dose group", "result": "1.07±0.86 (ng/mL)days"}, {"measurement": "Pk Serum V", "setting": "[3]; [15]", "result": "319 ± 268", "unit": "ng/mL"}, {"measurement": "SS Serum V", "setting": "[3]; [15]", "result": "314 ± 178", "unit": "ng/mL"}, {"measurement": "Pk Serum V", "setting": "[3]; [16]", "result": "252 ng/mL and 227 ng/mL and 423 ng/mL and 906 ng/mL and 213 ng/mL and 368 ng/mL and 144 ng/mL"}, {"measurement": "AUC Serum V", "setting": "[3]; [17]", "result": "8695 (ng/mL)days and 8328 (ng/mL)days and 15779 (ng/mL)days and 26713 (ng/mL)days and 8041 (ng/mL)days and 11412 (ng/mL)days and 4781 (ng/mL)days"}, {"measurement": "AUC Serum V", "setting": "[3]; [18]", "result": "11965 ± 7340 (ng/mL)days"}, {"measurement": "Ser V t1/2", "setting": "[3]; [18]", "result": "110 ± 60", "unit": "h"}, {"measurement": "ratio of serum AUC to whole blood AUC, mean value", "setting": "[3]; 100 mg dose group", "result": "1.65±0.32 (ng/mL)days"}, {"measurement": "fold increase in steady state serum V concentration", "setting": "[3]; 25 to 50 mg dose groups", "result": 4, "unit": "fold"}, {"measurement": "fold increase in steady state serum V concentration", "setting": "[3]; 50 to 100 mg dose groups", "result": 5, "unit": "fold"}, {"measurement": "Pk Blood V", "setting": "[4]; [11]", "result": "85 ± 54", "unit": "ng/mL"}, {"measurement": "SS Blood V", "setting": "[4]; [11]", "result": "65 ± 39", "unit": "ng/mL"}, {"measurement": "Pk Blood V", "setting": "[4]; [12]", "result": "163 ng/mL and 26 ng/mL and 109 ng/mL and 50 ng/mL and 75 ng/mL"}, {"measurement": "Bld V t1/2", "setting": "[4]; 50 mg V/day oral as VOSO4, decline phase, individual patient", "result": "240 h and 69.6 h and 106 h and 93.6 h and 161 h"}, {"measurement": "AUC Blood V", "setting": "[4]; [13]", "result": "3762 (ng/mL)days and 701 (ng/mL)days and 3474 (ng/mL)days and 2025 (ng/mL)days and 1788 (ng/mL)days"}, {"measurement": "AUC Blood V", "setting": "[4]; [14]", "result": "2351 ± 1264 (ng/mL)days"}, {"measurement": "Bld V t1/2", "setting": "[4]; [14]", "result": "134 ± 67.2", "unit": "h"}, {"measurement": "Pk Blood V", "setting": "[4]; [15]", "result": "201 ± 200", "unit": "ng/mL"}, {"measurement": "SS Blood V", "setting": "[4]; [15]", "result": "205 ± 164", "unit": "ng/mL"}, {"measurement": "Pk Blood V", "setting": "[4]; [16]", "result": "136 ng/mL and 132 ng/mL and 264 ng/mL and 654 ng/mL and 95 ng/mL and 225 ng/mL"}, {"measurement": "Bld V t1/2", "setting": "[4]; 100 mg V/day oral as VOSO4, decline phase, individual patient", "result": "96 h and 103 h and 173 h and 146 h and 50.4 h and 72 h and 209 h"}, {"measurement": "AUC Blood V", "setting": "[4]; [17]", "result": "5648 (ng/mL)days and 5863 (ng/mL)days and 10552 (ng/mL)days and 20245 (ng/mL)days and 3741 (ng/mL)days and 6998 (ng/mL)days and 2341 (ng/mL)days"}, {"measurement": "AUC Blood V", "setting": "[4]; [18]", "result": "7912 ± 6023 (ng/mL)days"}, {"measurement": "Bld V t1/2", "setting": "[4]; [18]", "result": "122 ± 57.6", "unit": "h"}, {"measurement": "Mean Urine [V] at Steady State", "setting": "[5]; [10]", "result": 54, "unit": "ng/mL"}, {"measurement": "Mean Urine [V] at Steady State", "setting": "[5]; 25 mg V/day oral as VOSO4, individual patient", "result": "60 ng/mL and 47 ng/mL"}, {"measurement": "24 hour urinary V output at steady state", "setting": "[5]; 50 mg V group, oral vanadyl sulfate", "result": "0.18 ± 0.24", "unit": "mg"}, {"measurement": "Mean Urine [V] at Steady State", "setting": "[5]; [14]", "result": "59 ± 80", "unit": "ng/mL"}, {"measurement": "Mean Urine [V] at Steady State", "setting": "[5]; 50 mg V/day oral as VOSO4, individual patient", "result": "215 ng/mL and 29 ng/mL and 165 ng/mL and 18 ng/mL and 22 ng/mL"}, {"measurement": "24 hour urinary V output at steady state", "setting": "[5]; 100 mg V group, oral vanadyl sulfate", "result": "0.97 ± 0.84", "unit": "mg"}, {"measurement": "Mean Urine [V] at Steady State", "setting": "[5]; [18]", "result": "654 ± 705", "unit": "ng/mL"}, {"measurement": "Mean Urine [V] at Steady State", "setting": "[5]; 100 mg V/day oral as VOSO4, individual patient", "result": "412 ng/mL and 468 ng/mL and 457 ng/mL and 2199 ng/mL and 207 ng/mL and 703 ng/mL and 135 ng/mL"}, {"measurement": "absorbed fraction of the administered V", "setting": "[5]; 16 type 2 diabetic patients, oral vanadyl sulfate", "result": "about 1%"}, {"measurement": "absorption of the administered dose", "setting": "[5]; 50 and 100 mg V groups, estimated from steady state urinary output", "result": "≤ 1", "unit": "%"}, {"measurement": "V excreted", "setting": "[5]; [19]", "result": "approximately 1 mg V per day"}, {"measurement": "absorption of V entering the GI tract", "setting": "[5]; [19]", "result": 1, "unit": "%"}, {"measurement": "absorption of V, of the daily dose", "setting": "[5]; three doses of V used (25, 50, 100 mg/day)", "result": "less than 1%"}, {"measurement": "patients with improved responses for all three variables", "setting": "[6]; of the 5 patients receiving 50 mg V/day", "result": 2}, {"measurement": "patients who responded well for all three variables", "setting": "[6]; [20]", "result": "three"}, {"measurement": "patients who responded well for two variables", "setting": "[6]; [20]", "result": "four"}, {"measurement": "adverse symptoms", "setting": "[7]", "result": "symptoms of gastrointestinal distress"}, {"measurement": "patients with improved fasting blood glucose", "setting": "[8]", "result": "approximately 50%"}]}
